Data set [1] has as its system SK-MEL. The data set can be described thus: Cytotoxicity against human SK-MEL cells assessed as reduction in cell viability measured after 48 hrs by MTT assay. The class given is functional, cell-based. An outline of the steps:
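MTT assay: SK-MEL-1 cells (DMEM, 10% FBS, 37 °C, 5% CO2) seeded 10⁴/well for 24 h, then exposed to a range of concentrations for 48 h; MTT added for 4 h at 37 °C, formazan dissolved in DMSO, absorbance 570 nm. IC50 as mean ± SD, three independent experiments.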
On the technique in general: Tetrazolium assays rely on reduction of a dye to a coloured formazan, in cell work by metabolically active cells.

The species named for data set [2] is Danio rerio. As to the kind of experiment: Antiangiogenic activity in transgenic Tg(fli1:GFP) zebra fish embryo assessed as reduction in angiogenic sprouts at 20 uM measured at 48 hrs postfertilization by fluorescence microscopy. It is filed as functional, organism-based. The method in brief: (§1)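 Tg:Fli1-GFP embryos selected at 12 hpf, 30 per well, 28.5 °C in E3 medium, exposed to compound (20 μM); chorions broken at 24 hpf; at 48 hpf ISVs and angiogenic sprouts counted by fluorescence microscopy. Sorafenib (1 μM) positive control; mean, SD; one-way ANOVA with Tukey post hoc test.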

For data set [3], the species on record is Danio rerio. As to the kind of experiment: Antiangiogenic activity in transgenic Tg(fli1:GFP) zebra fish embryo assessed as reduction in intersegmental blood vessels at 20 uM measured at 48 hrs postfertilization by fluorescence microscopy. It is filed as functional, organism-based. The method in brief: as §1
Data set [4] in a line: Toxicity in zebra fish larvae at 100 uM measured at 48 hpf by stereomicroscopic analysis. More on the design: species or system Danio rerio. Particulars: zebrafish, 48 h. The method in brief:
(§2)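 Zebrafish larvae at 48 hpf, kept at 28.5 °C in E3 medium, treated with compound; survival and pathological changes (e.g. pericardial edema) checked by stereomicroscope every 12 h.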

Data set [5] is described as follows: Toxicity in zebra fish larvae assessed as death at 100 uM measured at 48 hpf by stereomicroscopic analysis. The settings on record: zebrafish, 48 h. More on the design: species or system Danio rerio. The method in brief: as §2
Data set [6] in a line: Toxicity in zebra fish larvae assessed as pericardial edema at 100 uM measured at 48 hpf by stereomicroscopic analysis. More on the design: species or system Danio rerio. The settings on record: zebrafish, 48 h. An outline of the steps: as §2
The nature of data set [7]: Toxicity in zebra fish larvae assessed as curved tail at 100 uM measured at 48 hpf by stereomicroscopic analysis. The settings on record: zebrafish, 48 h. Set-up: species or system Danio rerio. An outline of the steps:
as §2

Data set [8] concerns SK-MEL. As to the kind of experiment: Induction of apoptosis in human SK-MEL cells assessed as increase in cleaved PARP level at 10 uM incubated for 48 hrs by Western blot analysis. The class given is functional, cell-based. An outline of the steps: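 SK-MEL-1 cells (DMEM, 10% FBS, 37 °C, 5% CO2) were seeded at 3 × 10⁵/well for 24 h, then treated for 48 h. They were lysed in RIPA buffer with PMSF, orthovanadate, DTT and phosphatase inhibitor for 15 min at 4 °C, and protein was quantified by BCA. 20 μg was run on SDS-PAGE and blotted to PVDF, with primary antibody overnight at 4 °C and secondary 1 h at room temperature. Detection was by ECL, with β-actin as loading control.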
For orientation: A western blot detects proteins with antibodies after separation by electrophoresis.

In data set [9] the test system is SK-MEL. The data set can be described thus: Anti-melanoma activity against human SK-MEL cells xenografted in yolk of zebra fish at 0.5 uM measured after 48 hrs by CM-Dil staining based fluorescence microscopic analysis. It is filed as functional, cell-based. The method in brief: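 SK-MEL-1 cells were prestained with CM-DiI (2 μM) and microinjected into the superficial yolk near the perivitelline space of 2 dpf zebrafish. Embryos were kept in E3 medium, treated for 48 h at 28.5 °C, then immobilized. CM-DiI fluorescence was imaged by fluorescence microscopy alongside bright field, and the melanoma area was outlined.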

In data set [10] the test system is SK-MEL. As to the kind of experiment: Anti-melanoma activity against human SK-MEL cells xenografted in yolk of zebra fish at 10 uM measured after 48 hrs by CM-Dil staining based fluorescence microscopic analysis. The class given is functional, cell-based. The method in brief:
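SK-MEL-1 cells prelabelled with CM-DiI (2 μM) microinjected into superficial yolk near perivitelline space of 2 dpf zebrafish embryos; treated 48 h at 28.5 °C; CM-DiI fluorescence of tumour mass imaged by fluorescence microscopy in immobilized fish. Sorafenib (0.5 μM) positive control.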
For orientation: In xenograft studies the graft and the host belong to different species.

Data set [11] relates to SK-MEL. As to the kind of experiment: Induction of apoptosis in human SK-MEL cells assessed as increase in cleaved PARP level at 0.1 to 0.5 uM incubated for 48 hrs by Western blot analysis. It is filed as functional, cell-based. The settings on record: dose 0.1-0.5 µM. The method in brief:
(§3)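 SK-MEL-1 cells seeded 3 × 10⁵/well for 24 h, treated 48 h; lysed in RIPA buffer with protease and phosphatase inhibitors 15 min at 4 °C; 20 μg protein by SDS-PAGE, PVDF transfer, PARP immunoblot with ECL detection; β-actin loading control. Sorafenib (10 μM) positive control.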

Data set [12] concerns SK-MEL. The data set can be described thus: Induction of apoptosis in human SK-MEL cells assessed as increase in cleaved PARP level at 0.5 to 1 uM incubated for 48 hrs by Western blot analysis. The class given is functional, cell-based. The settings on record: dose 0.5-1 µM. An outline of the steps:
as §3

Data set [13] addresses Vascular endothelial growth factor receptor 2 (Danio rerio) (UniProt Q5GIT4). The data set can be described thus: Inhibition of VEGFR2 mediated angiogenesis in transgenic Tg(flk1:GFP) zebra fish embryo at 20 uM measured at 48 hrs postfertilization by fluorescence microscopy. The method in brief: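 Tg:Flk1-GFP (VEGFR2 reporter) embryos treated from 12 hpf at 20 μM, 28.5 °C in E3 medium; chorions removed at 24 hpf; ISV and sprout numbers counted at 48 hpf under fluorescence microscope. Sorafenib (1 μM) positive control; one-way ANOVA, Tukey post hoc test.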

The test system of data set [14] is SK-MEL. The data set can be described thus: Induction of apoptosis in human SK-MEL cells assessed as increase in cleaved PARP level at 0.2 to 0.8 uM incubated for 48 hrs by Western blot analysis. The class given is functional, cell-based. The settings on record: dose 0.2-0.8 µM. An outline of the steps:
as §3

Molecules are shown by their SMILES. Active and inactive are the calls of the source. The calls are words filed in the database; no cut-off is given here.

Sequence of Vascular endothelial growth factor receptor 2 (Danio rerio) (Q5GIT4 whole entry): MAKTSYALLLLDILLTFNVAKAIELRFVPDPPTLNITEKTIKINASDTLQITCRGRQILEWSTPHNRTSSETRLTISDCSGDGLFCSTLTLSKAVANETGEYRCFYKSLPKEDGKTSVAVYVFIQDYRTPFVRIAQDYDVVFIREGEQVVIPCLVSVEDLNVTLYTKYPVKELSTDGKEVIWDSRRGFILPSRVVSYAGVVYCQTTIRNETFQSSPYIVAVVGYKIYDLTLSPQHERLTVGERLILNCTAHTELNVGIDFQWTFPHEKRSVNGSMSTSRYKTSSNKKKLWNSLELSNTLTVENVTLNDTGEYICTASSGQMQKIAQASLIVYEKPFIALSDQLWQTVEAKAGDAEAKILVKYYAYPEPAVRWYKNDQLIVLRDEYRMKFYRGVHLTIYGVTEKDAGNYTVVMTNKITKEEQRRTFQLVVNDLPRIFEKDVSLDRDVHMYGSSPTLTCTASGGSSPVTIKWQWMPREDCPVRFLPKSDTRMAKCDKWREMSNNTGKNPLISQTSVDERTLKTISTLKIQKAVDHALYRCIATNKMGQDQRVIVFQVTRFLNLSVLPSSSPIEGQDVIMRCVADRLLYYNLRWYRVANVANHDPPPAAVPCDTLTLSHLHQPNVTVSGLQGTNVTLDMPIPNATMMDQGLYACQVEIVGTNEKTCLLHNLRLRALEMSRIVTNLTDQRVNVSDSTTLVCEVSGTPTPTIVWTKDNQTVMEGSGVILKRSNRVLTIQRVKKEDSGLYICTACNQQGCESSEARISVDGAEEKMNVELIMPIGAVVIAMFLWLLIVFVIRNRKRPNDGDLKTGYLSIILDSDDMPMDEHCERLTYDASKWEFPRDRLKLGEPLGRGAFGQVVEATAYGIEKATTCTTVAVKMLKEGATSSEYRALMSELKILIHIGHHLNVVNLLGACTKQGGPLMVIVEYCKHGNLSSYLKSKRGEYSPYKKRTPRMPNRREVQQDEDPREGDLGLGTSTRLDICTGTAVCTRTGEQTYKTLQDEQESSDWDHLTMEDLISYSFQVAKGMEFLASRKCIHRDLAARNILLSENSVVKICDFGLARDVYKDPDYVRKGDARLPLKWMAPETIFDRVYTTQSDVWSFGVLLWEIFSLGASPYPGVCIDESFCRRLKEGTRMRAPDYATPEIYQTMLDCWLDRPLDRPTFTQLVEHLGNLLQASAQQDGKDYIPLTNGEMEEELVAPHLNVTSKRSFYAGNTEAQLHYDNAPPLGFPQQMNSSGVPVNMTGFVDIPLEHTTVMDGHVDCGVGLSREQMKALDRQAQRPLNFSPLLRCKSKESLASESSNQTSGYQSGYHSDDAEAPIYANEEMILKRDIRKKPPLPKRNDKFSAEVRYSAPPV

A word on the IC50: it is the concentration at which inhibition is half-maximal. As to `C[C@]12CC[C@H](O)C[C@@]1(O)CC[C@@H]1[C@@H]2CC[C@]2(C)[C@@H](c3ccc(=O)oc3)[C@@H](O)C[C@]12O`, in data set [1], the IC50 came to 700 nM. The result in data set [2] and in data set [3] was inactive. In addition, in [4], the Activity entry is “Non-Toxic”.

As to `C[C@]12CC[C@H]3[C@@H](CC[C@]4(O)C[C@@H](O)CC[C@]34C(=O)O)[C@@]1(O)CC[C@@H]2c1ccc(=O)oc1`, the IC50 in [1] worked out at 290 nM. For the same compound, the result in [2] and in data set [3] was inactive. The Activity entry in data set [4] is reported as “Non-Toxic”.

As to `C[C@]12CC[C@@H]3[C@H]4CC[C@H](O)C[C@@]4(O)CC[C@H]3[C@]13O[C@@H]3C[C@@H]2c1ccc(=O)oc1`, the IC50 in data set [1] turned out to be 3600 nM. In addition, the Activity result in [5], in data set [6] and in [7] was “Toxic” each time. In addition, the outcome in data set [2] and in data set [3] was inactive.

As for `CNC(=O)c1cc(Oc2ccc(NC(=O)Nc3ccc(Cl)c(C(F)(F)F)c3)cc2)ccn1` [SORAFENIB], the IC50 in [1] is 10000 nM. Besides, the result in data set [8] was inactive. For the same compound, the outcome in [9] was Active.

Consider `C[C@]12CC[C@H](O)C[C@@]1(O)CC[C@@H]1[C@@H]2CC[C@]2(C)[C@@H](c3ccc(=O)oc3)CC[C@]12O` [TELOCINOBUFAGIN], for which the result in data set [10] and in data set [11] was Active. Besides, the IC50 in [1] worked out at 50 nM. In addition, the Activity result in data set [5], in [6] and in [7] was “Toxic” throughout. The outcome in data set [2] and in data set [3] was inactive.

`C[C@]12CC[C@H]3[C@@H](CC[C@]4(O)C[C@@H](O)CC[C@]34O)[C@@]1(O)CC[C@@H]2c1ccc(=O)oc1`: the result in data set [12] and in data set [13] was inactive. For the same compound, the IC50 in [1] was determined as 910 nM. Besides, the result in data set [2] and in data set [3] was Active. In addition, the Activity entry in data set [4] is reported as “Non-Toxic”.

Take `C[C@]12CC[C@H]3[C@@H](CC[C@]4(O)C[C@@H](O)CC[C@]34C=O)[C@@]1(O)CC[C@@H]2c1ccc(=O)oc1`: the outcome in data set [14] and in data set [13] was inactive. In [1], the IC50 was 96 nM. The Activity entry in data set [6] was “Toxic”. For the same compound, the outcome in [2] and in data set [3] was Active.

Take `C[C@]12CC[C@@H]3C4=C(C[C@H]3[C@@]1(O)CC[C@@H]2c1ccc(=O)oc1)C(=O)C=CCC4`: in data set [1], the IC50 turned out to be 3300 nM. Further, the Activity entry in [5], in data set [6] and in data set [7] was “Toxic” throughout. Moreover, the outcome in [2] and in data set [3] was inactive.

In the case of `C[C@]12CC[C@@H]3[C@H]4CC[C@H](O)C[C@@]4(O)CC[C@H]3[C@@]1(O)CC[C@@H]2c1ccc(=O)oc1`, the IC50 in data set [1] is 280 nM.

For the origin of these results see ChEMBL document CHEMBL4823259, “Bufadienolides from the Eggs of the Toad Bufo bufo gargarizans and Their Antimelanoma Activities” (J Nat Prod, 2021).
